Converted amounts (≈) assume the structure as drawn.
Tests used:
Plasmodium falciparum [1] = assay: Antimalarial activity against Plasmodium falciparum K1; assay type: functional, organism-based
Outline: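 P. falciparum K1 (multidrug-resistant) cultured with compound at serial dilutions; growth measured as percentage reduction versus untreated controls; IC50 derived by probit analysis. Only compounds active in the preliminary single-concentration screen went on to this step.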

HL-60 = assay: Cytotoxicity against human HL60 cells after 72 hrs by MTT assay; assay type: functional, cell-based; conditions: HL-60, 72 h
Outline: (§1)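 Human tumour lines were grown in RPMI 1640 with 10% fetal bovine serum and 1% antibiotics at 37 °C under 5% CO2. Plating densities were 0.7 × 10⁵ for HCT-8, 0.6 × 10⁵ for SF-295 and 0.3 × 10⁶ for HL-60. Samples came from a 5 mg/mL DMSO stock and were incubated 72 h. MTT read at 550 nm; growth inhibition relative to […]. Triplicate, two independent experiments.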

SF-295 = assay: Cytotoxicity against human SF295 cells after 72 hrs by MTT assay; assay type: functional, cell-based; outline: as §1
HCT-8 = assay: Cytotoxicity against human HCT8 cells after 72 hrs by MTT assay; assay type: functional, cell-based; outline: as §1
MDA-MB-435 = assay: Cytotoxicity against human MDA-MB-435 cells after 72 hrs by MTT assay; assay type: functional, cell-based
Plasmodium falciparum [2] = assay: Antimalarial activity against Plasmodium falciparum K1 at 50 ug/mL; assay type: functional
Outline: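 Preliminary screen against P. falciparum K1 at two concentrations, printed as 50 and 2.5 (unit unclear). Parasite growth given as percentage reduction versus untreated controls.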

## CCN(CC)CCCC(C)Nc1ccnc2cc(Cl)ccc12 (stereo unspecified) [CHLOROQUINE PHOSPHATE]
Plasmodium falciparum [1]
  IC50: 890 nM

## Oc1ccccc1O [CATECHOL]
HL-60
  IC50: 1.08 µg/mL (≈ 9.81 µM)
SF-295; Homo sapiens, SF-295, 72 h, read-out: IC50
  IC50: 12.9 µg/mL (≈ 117 µM)
HCT-8; Homo sapiens, HCT-8, 72 h, read-out: IC50
  IC50: 13.5 µg/mL (≈ 123 µM)
MDA-MB-435; Homo sapiens, MDA-MB-435, 72 h, read-out: IC50
  IC50: > 25 µg/mL
Plasmodium falciparum [1]
  IC50: 80600 nM

## C=C[C@@](C)(O)CC/C=C(/C)CCC=C(C)C [NEROLIDIOL]
Plasmodium falciparum [2]
  inhibition at 50 µg/mL: 50%
SF-295; sf-295
  IC50: Not Active
HCT-8; hct-8
  IC50: Not Active
MDA-MB-435; mda-mb-435
  IC50: Not Active

## C=C[C@H]1CN2CC[C@H]1C[C@H]2[C@H](O)c1ccnc2ccc(OC)cc12 [QUININE]
Plasmodium falciparum [1]
  IC50: 12 nM

— ChEMBL document CHEMBL1158370, “New antimalarial and cytotoxic 4-nerolidylcatechol derivatives” (Eur J Med Chem, 2009)
